Results reported in ChEMBL document CHEMBL1139668, “Structure-activity relationship studies on niphimycin, a guanidylpolyol macrolide antibiotic. Part 1: The role of the N-methyl-N''-alkylguanidinium moiety” (2006).
Converted amounts (≈) assume the structure as drawn. The source made the active and inactive calls. No cut-off for these calls is given here.

Experiments:
Aspergillus niger = test: Antifungal activity against Aspergillus niger ATCC 6275; type: functional
[1] = test system: Schizosaccharomyces pombe; test: Antimicrobial activity against Schizosaccharomyces pombe IFO 0342; type: functional
Escherichia coli = test: Antibacterial activity against Escherichia coli IFO 2545; type: functional
Method in brief: (§1)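 MIC by serial twofold broth dilution; bacteria grown in 3% nutrient broth at 37 °C, read after 24 h of cultivation.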

Rhodotorula mucilaginosa = test: Antimicrobial activity against Rhodotorula mucilaginosa IFO 0001; type: functional
Saccharomyces cerevisiae [2] = test: Antimicrobial activity against Saccharomyces cerevisiae IFO 0203; type: functional
Saccharomyces cerevisiae [3] = test: Antimicrobial activity against Saccharomyces cerevisiae X2180 1A; type: functional
Mucor mucedo = test: Antifungal activity against Mucor mucedo IFO 7684; type: functional
Micrococcus luteus = test: Antibacterial activity against Micrococcus luteus IFO 3333; type: functional; method in brief: as §1
Candida albicans = test: Antimicrobial activity against Candida albicans IFO 1061; type: functional
Bacillus subtilis = test: Antibacterial activity against Bacillus subtilis IFO 3007; type: functional; method in brief: as §1
[4] = test system: Schizosaccharomyces pombe; test: Antimicrobial activity against Schizosaccharomyces pombe SA21 h+; type: functional
Rhizopus arrhizus = test: Antifungal activity against Rhizopus oryzae IFO 4766; type: functional
[5] = test system: Schizosaccharomyces pombe; test: Antimicrobial activity against Schizosaccharomyces pombe L972 h-; type: functional
Penicillium chrysogenum = test: Antifungal activity against Penicillium chrysogenum IFO 4626; type: functional
Saccharomyces cerevisiae [6] = test: ROS production in Saccharomyces cerevisiae cells at lethal concentration; type: functional, organism-based
Method in brief: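 S. cerevisiae cells (10^7 cells/ml) preloaded with 40 µM DCFH-DA in YPD medium, 30 °C, 60 min. Then exposed to compound in YPD at 30 °C for 60 min, washed and resuspended in phosphate-buffered saline. Fluorescence of 10^7 cells read at excitation 480 nm, emission 530 nm. Intensity reported directly as arbitrary units.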

Saccharomyces cerevisiae [7] = test: ROS production in Saccharomyces cerevisiae cells at 10 uM; type: functional, organism-based
Method in brief: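 Yeast cells (10^7 cells/ml) preloaded with 40 µM DCFH-DA in YPD at 30 °C for 60 min, then exposed to compound in YPD at 30 °C for 60 min. Cells washed and resuspended in PBS. Fluorescence read at ex 480/em 530 nm and given in arbitrary units.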

| MIC (Aspergillus niger) | MIC [1] | MIC (Escherichia coli) | MIC (Rhodotorula mucilaginosa) | MIC (Saccharomyces cerevisiae [2]) | MIC (Saccharomyces cerevisiae [3]) | MIC (Mucor mucedo) | MIC (Micrococcus luteus) | MIC (Candida albicans) | MIC (Bacillus subtilis) | MIC [4] | MIC (Rhizopus arrhizus) | MIC [5] | MIC (Penicillium chrysogenum) | Compound | Activity (Saccharomyces cerevisiae [6]) | Activity (Saccharomyces cerevisiae [7]) |
| --- | --- | --- | --- | --- | --- | --- | --- | --- | --- | --- | --- | --- | --- | --- | --- | --- |
| > 400 µM | > 400 µM | 400 µM (≈ 51.7 µg/mL) | > 400 µM | > 400 µM | > 400 µM | > 400 µM | > 400 µM | > 400 µM | > 400 µM | > 400 µM | > 400 µM | > 400 µM | 100 µM (≈ 12.9 µg/mL) | CCCC/N=C(\N)NC | – | – |
| > 400 µM | 400 µM (≈ 74.1 µg/mL) | 400 µM (≈ 74.1 µg/mL) | > 400 µM | > 400 µM | > 400 µM | > 400 µM | > 400 µM | > 400 µM | > 400 µM | 400 µM (≈ 74.1 µg/mL) | > 400 µM | 200 µM (≈ 37.1 µg/mL) | 100 µM (≈ 18.5 µg/mL) | CCCCCCCC/N=C(\N)NC | – | – |
| 25 µM (≈ 7.44 µg/mL) | 25 µM (≈ 7.44 µg/mL) | 50 µM (≈ 14.9 µg/mL) | 12.5 µM (≈ 3.72 µg/mL) | 50 µM (≈ 14.9 µg/mL) | 100 µM (≈ 29.8 µg/mL) | 12.5 µM (≈ 3.72 µg/mL) | > 400 µM | 200 µM (≈ 59.5 µg/mL) | 12.5 µM (≈ 3.72 µg/mL) | 12.5 µM (≈ 3.72 µg/mL) | 50 µM (≈ 14.9 µg/mL) | 12.5 µM (≈ 3.72 µg/mL) | 6.25 µM (≈ 1.86 µg/mL) | CCCCCCCCCCCCCCCC/N=C(\N)NC | Active | – |
| – | – | – | – | – | – | – | – | – | – | – | – | – | – | C[C@@H]1[C@H](O)[C@@H](C)/C=C/C=C/C=C/C=C/C=C/C=C/C=C/[C@H](O[C@@H]2O[C@H](C)[C@@H](O)[C@H](N)[C@@H]2O)C[C@@H]2O[C@](O)(C[C@@H](O)C[C@@H](O)[C@H](O)CC[C@@H](O)C[C@@H](O)CC(=O)O[C@H]1C)C[C@H](O)[C@H]2C(=O)O | – | inactive |
| 50 µM (≈ 12.1 µg/mL) | 50 µM (≈ 12.1 µg/mL) | 50 µM (≈ 12.1 µg/mL) | 50 µM (≈ 12.1 µg/mL) | 100 µM (≈ 24.1 µg/mL) | 100 µM (≈ 24.1 µg/mL) | 50 µM (≈ 12.1 µg/mL) | > 400 µM | 400 µM (≈ 96.6 µg/mL) | 25 µM (≈ 6.04 µg/mL) | 50 µM (≈ 12.1 µg/mL) | 200 µM (≈ 48.3 µg/mL) | 50 µM (≈ 12.1 µg/mL) | 25 µM (≈ 6.04 µg/mL) | CCCCCCCCCCCC/N=C(\N)NC | – | – |
| 200 µM (≈ 57.1 µg/mL) | 400 µM (≈ 114 µg/mL) | 400 µM (≈ 114 µg/mL) | 200 µM (≈ 57.1 µg/mL) | > 400 µM | > 400 µM | > 400 µM | > 400 µM | > 400 µM | 400 µM (≈ 114 µg/mL) | 400 µM (≈ 114 µg/mL) | > 400 µM | 400 µM (≈ 114 µg/mL) | 200 µM (≈ 57.1 µg/mL) | CNC(=N)NCCCCCCCCCCCC(=O)OC | – | – |
| > 400 µM | 200 µM (≈ 54.3 µg/mL) | 400 µM (≈ 109 µg/mL) | 200 µM (≈ 54.3 µg/mL) | > 400 µM | 400 µM (≈ 109 µg/mL) | 400 µM (≈ 109 µg/mL) | 400 µM (≈ 109 µg/mL) | 400 µM (≈ 109 µg/mL) | 100 µM (≈ 27.1 µg/mL) | 200 µM (≈ 54.3 µg/mL) | > 400 µM | 200 µM (≈ 54.3 µg/mL) | 400 µM (≈ 109 µg/mL) | C/N=C(/N)NCCCCCCCCCCCC(=O)O | – | – |
| > 400 µM | > 400 µM | > 400 µM | > 400 µM | > 400 µM | > 400 µM | > 400 µM | > 400 µM | > 400 µM | > 400 µM | > 400 µM | > 400 µM | > 400 µM | > 400 µM | C/N=C(/N)NCCCCCCCCCCCCO | – | – |

| Compound | MIC (Aspergillus niger) | MIC [1] | MIC (Escherichia coli) | MIC (Rhodotorula mucilaginosa) | MIC (Saccharomyces cerevisiae [2]) | MIC (Saccharomyces cerevisiae [3]) | MIC (Mucor mucedo) | MIC (Micrococcus luteus) | MIC (Candida albicans) | MIC (Bacillus subtilis) | MIC [4] | MIC (Rhizopus arrhizus) | MIC [5] | MIC (Penicillium chrysogenum) | Activity (Saccharomyces cerevisiae [6]) | Activity (Saccharomyces cerevisiae [7]) |
| --- | --- | --- | --- | --- | --- | --- | --- | --- | --- | --- | --- | --- | --- | --- | --- | --- |
| C/N=C(/N)NCCC/C=C/CCC[C@H](C)C[C@H](C)[C@H]1OC(=O)C(C)C(O)/C=C/C(C)C(O)CC(O)C(C)C(O)CCC(C)C(O)CC2(O)OC(CC(OC(=O)CC(=O)O)CC(O)CC(O)C(C)C(O)/C=C/C=C/C1C)CC(O)C2O (stereo not given in full) [NIPHIMYCIN] | 2 µM (≈ 2.28 µg/mL) | – | – | 2 µM (≈ 2.28 µg/mL) | – | 5 µM (≈ 5.71 µg/mL) | 10 µM (≈ 11.4 µg/mL) | – | 2 µM (≈ 2.28 µg/mL) | 5 µM (≈ 5.71 µg/mL) | – | 1 µM (≈ 1.14 µg/mL) | 2 µM (≈ 2.28 µg/mL) | 1 µM (≈ 1.14 µg/mL) | Active | – |
